In ChEMBL document CHEMBL1144804, “Sesquiterpene quinones and related metabolites from Phyllosticta spinarum, a fungal strain endophytic in Platycladus orientalis of the Sonoran Desert” (J Nat Prod, 2008):
Activity calls are given as the source filed them. The calls are words filed in the database; no cut-off is given here.

How the values were obtained:
Format in all cases: functional, cell-based
NCI-H460 = assay: Antiproliferative activity against human NCI-H460 cells by MTT assay
Method in brief: (§1)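 Cells were exposed to serial dilutions of DMSO-dissolved samples for 72 h in RPMI 1640 with 10% fetal bovine serum and glutamax. Viability was read by the tetrazolium (MTT) colorimetric assay as inhibition of proliferation.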

[1] = Antiproliferative activity against human PC3M cells by MTT assay; details: PC-3M; method in brief: as §1
MCF7 = assay: Antiproliferative activity against human MCF7 cells by MTT assay; method in brief: as §1
NIH3T3 [2] = assay: Induction of apoptosis in mouse NIH3T3 cells assessed as accumulation at subG1 phase at 2.5 to 10 uM after 24 hrs by flow cytometry
PC-3M [3] = assay: Induction of apoptosis in human PC3M cells assessed as accumulation at subG1 phase at 2.5 to 10 uM after 24 hrs by flow cytometry
Method in brief: (§2)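 PC-3M cells at about 75% confluency were seeded at 2.5 × 10^5 cells/well and left to reattach overnight at 37 °C in 5% CO2. They were then treated for 24 h in RPMI 1640 with 10% FBS, penicillin 100 IU/mL, streptomycin 50 µg/mL and Glutamax 2 mM. Controls were 0.1% DMSO (negative) and 0.5 µg/mL nocodazole (positive). Floating and adherent cells were pooled, PBS-washed, stained for DNA content with Guava cell cycle reagent, and scored as % sub-G1 by flow cytometry.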

SF-268 = assay: Antiproliferative activity against human SF268 cells by MTT assay; method in brief: as §1
MIA PaCa-2 = assay: Antiproliferative activity against human MIAPaCa2 cells by MTT assay; method in brief: as §1
NIH3T3 [4] = assay: Induction of apoptosis in mouse NIH3T3 cells assessed as accumulation at subG1 phase at 0.5 ug/ml after 24 hrs by flow cytometry
PC-3M [5] = assay: Induction of apoptosis in human PC3M cells assessed as accumulation at subG1 phase at 0.5 ug/ml after 24 hrs by flow cytometry; method in brief: as §2

| IC50 (NCI-H460) | IC50 (MCF7) | IC50 (MIA PaCa-2) | SMILES | IC50 [1] | Activity (NIH3T3 [2]) | Activity (PC-3M [3]) | IC50 (SF-268) | Activity (NIH3T3 [4]) | Activity (PC-3M [5]) |
| --- | --- | --- | --- | --- | --- | --- | --- | --- | --- |
| 0.01 µM |  |  | COc1cccc2c1C(=O)c1c(O)c3c(c(O)c1C2=O)C[C@@](O)(C(=O)CO)C[C@@H]3O[C@H]1C[C@H](N)[C@H](O)[C@H](C)O1 [DOXORUBICIN] | 1.11 µM |  |  |  |  |  |
| 4.3 µM | 1.5 µM | 2.8 µM | C=C1CC[C@H]2C(C)(C)CCC[C@]2(C)[C@H]1CC1=C(O)C(=O)C(CO)=CC1=O [TAURANIN] | 3.5 µM | Active | Active | 1.8 µM |  |  |
|  |  |  | COC(=O)Nc1nc2cc(C(=O)c3cccs3)ccc2[nH]1 |  |  |  |  | Active | Active |
